# Source: PubChem BioAssay (The Scripps Research Institute Molecular Screening Center)
# OX1R antag-1 – blocks the human orexin 1 receptor; OX1R-expressing cells, FRET antagonist read-out; inhibition, % at 6.6 µM; 330,000 compounds, 1.8% hits; in the data active = inhibition mostly above about 38%, no sharp cut-off; inactive = mostly below about 40%;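 note: 0% = agonist challenge alone and 100% = reference antagonist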
# Target sequence (O43613 whole entry, looked up): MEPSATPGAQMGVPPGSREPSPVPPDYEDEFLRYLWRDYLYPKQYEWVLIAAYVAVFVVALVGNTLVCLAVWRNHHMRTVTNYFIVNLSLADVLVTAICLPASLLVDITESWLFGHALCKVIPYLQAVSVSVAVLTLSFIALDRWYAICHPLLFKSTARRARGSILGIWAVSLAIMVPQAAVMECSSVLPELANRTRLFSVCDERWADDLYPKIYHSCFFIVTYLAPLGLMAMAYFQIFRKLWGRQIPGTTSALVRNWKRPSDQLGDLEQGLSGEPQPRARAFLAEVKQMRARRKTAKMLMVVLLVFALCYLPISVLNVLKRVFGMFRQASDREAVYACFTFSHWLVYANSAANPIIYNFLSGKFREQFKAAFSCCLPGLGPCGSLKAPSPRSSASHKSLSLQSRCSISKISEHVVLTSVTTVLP
# GalR3 antag – human GalR3 antagonism; HEK293 GalR3-CNG cAMP membrane potential fluorescence; galR3 body fused to GalR1 C-terminus; O60755; 360,000 compounds, 0.44% hits; AID 651719; inhibition, % at 3 µM;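 active = inhibition above the screen-wide average plus 3 SD, cut at about 13% in these data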;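 note: forskolin and galanin both at EC90 stimulate the cells; cAMP rise reported by CNG channel membrane potential dye signal; 0% = forskolin plus galanin with DMSO and 100% = forskolin alone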
# OX1R antag-2 – blocks the human orexin 1 receptor; AID 434989; 330,000 compounds, 0.43% hits; inhibition, % at 5 µM; CHO/OX1R cells, Fluo-8 calcium fluorescence, orexin A; O43613;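 active = inhibition above its plate's threshold, mean inhibition of all tested compounds on the plate plus 3 SD, cut at about 37% in these data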;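 note: 0% = orexin A challenge wells and 100% = SB-334867-A antagonist wells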
# GPR7 antag – antagonists of human GPR7 (neuropeptides B/W receptor 1); GPR7-expressing cells, fluorescence antagonist assay; inhibition, % at 4.4 µM; 290,000 compounds, 1.1% hits; AID 1861; in the data active = inhibition above about 16%, passing the limit was not always enough;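 note: cells stimulated with the agonist NPW; 0% = agonist with vehicle and 100% = vehicle without agonist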
# CHO parental Ca – counter-screen: ATP calcium response change in parental CHO cells | parental CHO-K1, ATP-induced calcium, Fluo-8 fluorescence | AID 463079 | inhibition, % at 5.6 µM | 330,000 compounds, 0.63% hits;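 active = inhibition above that plate's mean sample inhibition plus 3 SD, cut at about 26% in these data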;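 note: 0% = ATP-challenged DMSO wells and 100% = DMSO wells without ATP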
#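 Material – parental CHO cells · Reagent – ATP stimulus · Compound – single nominal dose of 5.6 µM per compound · Detection – Fluo-8 fluorescence · Read-out basis – percent inhibition of calcium signal · Controls – ATP-challenged DMSO wells low, unchallenged DMSO wells high · Repeats – no replicates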
# OX1R HTRF confirm – OX1R (human) antagonism, HTRF confirmed | 1,800 compounds, 49% hits | shares compounds with OX1R antag-1 | OX1R-expressing cells, HTRF antagonist assay | inhibition, % at 6.6 µM; in the data active = inhibition above about 55%;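 note: CHO cells expressing OX1R stimulated with orexin A at about EC80; 0% = agonist challenge alone and 100% = reference antagonist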
# CHO-K1 HTRF – counter-screen: parental CHO-K1 HTRF response; shares compounds with OX1R antag-1; inhibition, % at 6.6 µM; 1,800 compounds, 48% hits; AID 493232; parental CHO-K1 cells, HTRF counterscreen; in the data active = inhibition above about 17%;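 note: 0% = agonist challenge with vehicle and 100% = vehicle alone without agonist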
# * marks the source's active call; other numbers are inactive results; · = not tested or not shown. The list is not random: actives were taken first. Their share in the collection is about 3.1%.
SMILES,OX1R antag-1,GalR3 antag,OX1R antag-2,GPR7 antag,CHO parental Ca,OX1R HTRF confirm,CHO-K1 HTRF
NCCCC[C@H]1NC(=O)[C@H](CCC(=O)O)NC(=O)c2cc([N+](=O)[O-])cc(I)c2OCC[C@@H](C(N)=O)NC1=O,9.8,·,-2.9,-6.7,-6.3,·,·
O=C1c2ccc(-c3ccc4c(c3)C(=O)N(CCO)C4=O)cc2C(=O)N1CCO,173.7*,-3.0,-9.1,0.1,-4.8,66.1*,81.8*
CCc1cc(C(=O)Nc2cc(S(=O)(=O)N3CCCCC3)ccc2N2CCN(C)CC2)sc1C,·,-5.8,·,·,·,·,·
CSc1ncccc1C(=O)OCC(=O)N(C)Cc1ccc(C)cc1,·,-3.2,·,·,·,·,·
c1ccc(CCCNc2ncnc3nc[nH]c23)cc1,21.1,3.9,-0.9,-6.5,3.0,·,·
O=C(NCc1ccco1)C(NS(=O)(=O)c1cccc2nsnc12)c1ccccc1 (stereo not drawn),92.2*,-3.1,-28.2,-4.5,-29.1,61.3*,27.6*
CN(C)c1ccc(C#Cc2ccc3cc(CCO)oc(=O)c3c2)cc1,7.5,·,-5.4,·,-7.0,·,·
C/C(Cn1cnc([N+](=O)[O-])n1)=N\NC(=O)c1ccccc1,37.4,-0.6,-17.1,-11.5,-12.6,·,·
COC(=O)C1=C(C)N(Cc2cccc(C(F)(F)F)c2)C(=NCC2CC2)NC1c1ccccc1C(F)(F)F (stereo not drawn),·,-8.3,·,·,·,·,·
O=c1oc2ccccc2c(Nc2ccccc2)c1CN1CCCCC1,8.2,-4.5,-22.5,-13.8,-24.2,·,·
CC(=O)Nc1ccc(NC(=O)C2CCCN2S(=O)(=O)c2cccc3nsnc23)cc1 (stereo not drawn),79.5*,-1.4,-11.6,-12.4,5.4,62.5*,35.9*
CCOC(=O)c1cnc(-n2nc(C)cc2C)nc1Nc1ccc(OC)cc1,12.8,-3.7,-38.7,-10.5,-21.2,·,·
COC(=O)c1ccccc1NC(=O)c1cc[n+](C)cc1,82.8*,-3.2,-4.9,·,1.4,32.6,49.0*
CCN1C(=O)c2ccc(C(=O)Nc3nccs3)cc2C1=O,89.6*,-1.5,-13.0,-12.2,-23.1,28.8,29.1*
COc1cc(C(c2c(C)[nH][nH]c2=O)c2c(C)[nH][nH]c2=O)cc([N+](=O)[O-])c1O,78.0*,0.4,-8.4,-5.1,-4.3,34.8,43.9*
COc1cccc2oc3ccc(C#Cc4ccccn4)cc3c(=O)c12,84.6*,-3.0,4.3,-12.4,-17.4,91.2*,-0.2
NC(=O)c1ccc(SCC(=O)NC2CCCCC2)c([N+](=O)[O-])c1,76.9*,6.0,-9.9,-10.0,-1.1,28.9,35.1*
O=C(CSc1nc(O)c(C2CCCCC2)c(=O)[nH]1)Nc1ccccc1Cl,78.5*,0.4,-10.4,-2.9,-13.0,20.3,1.1
O=C1c2ccc(Oc3ccc4c(c3)C(=O)N(CCCO)C4=O)cc2C(=O)N1CCCO,135.7*,-2.7,-5.4,-9.9,-19.6,44.6,24.6*
O=C(O)c1ccc(/C=N\Nc2ccc(S(=O)(=O)N3CCOCC3)cc2[N+](=O)[O-])cc1,8.4,0.5,-6.6,-1.6,-10.6,·,·
CN(C)c1ccc(N(C)C)c(C(O)(c2ccccc2)c2ccccc2)c1,·,-11.4,·,·,·,·,·
Cc1ccc2nc(Nc3ccccc3)c(/C=N/O)c(=O)n2c1,98.0*,-1.9,0.1,-11.8,-22.1,62.3*,10.1
CCN(C(=O)COC(=O)c1ccccc1NCc1ccco1)c1c(N)n(Cc2ccccc2)c(=O)[nH]c1=O,·,-4.5,·,·,·,·,·
NC(=O)CSc1nc(-c2ccccc2)nc2ccccc12,22.2,-9.8,-10.0,6.7,-10.0,·,·
CC1(C)CC(NC(=O)c2cc([N+](=O)[O-])cc([N+](=O)[O-])c2)CC(C)(C)N1,98.0*,-4.2,-2.5,-4.8,-5.5,77.6*,77.5*
SMILES,OX1R antag-1,GalR3 antag,OX1R antag-2,GPR7 antag,CHO parental Ca,OX1R HTRF confirm,CHO-K1 HTRF
C[C@H](CO)N1C[C@H](C)[C@@H](CN(C)C(=O)Nc2cccc(Oc3ccccn3)c2)OCc2cn(nn2)CCCC1=O,·,-7.6,·,·,·,·,·
COc1ccc(CCn2c(=N)c(C(=O)NCc3ccco3)cc3c(=O)n4ccccc4nc32)cc1OC,·,5.6,·,·,·,·,·
O=C1C2=C(c3ccccc31)[N+](=O)C1CCCCC1N2[O-] (stereo not drawn),112.1*,-4.6,-11.4,-1.8,-1.9,45.2,44.1*
CNC[C@@H]1Oc2ccc(NC(=O)Nc3cccc4ccccc34)cc2C(=O)N([C@@H](C)CO)C[C@@H]1C,8.8,·,-2.8,·,3.7,·,·
COc1cccc(-c2nnc(SCC(=O)Nc3ccc4c(c3)OCCO4)n2Cc2ccco2)c1,77.9*,-3.3,24.2,20.5,-19.3,52.4,4.7
COc1ccccc1C(=O)Nc1sc2c(c1C(N)=O)CCCC2,79.3*,-6.7,-3.9,-2.0,-4.3,69.4*,5.3
